An excerpt weighted towards active compounds, which were near 3.3% of everything screened.
E-sel inducer – induces E-selectin expression in human endothelial cells | P16581 | activation, % at 7.58 µM | 260,000 tested, 0.37% active | HUVEC E-selectin immunofluorescence imaging; normalized: neutral wells 0, TNF-alpha wells 100;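 active = mean E-selectin-positive cell signal at least 10% of the positive control, reached in at least 60% of replicates, without over 20% cell loss; inconclusive = no rule given, readout overlaps actives, possibly toxicity-flagged; inactive = the rest, including those meeting only one limit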
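Test system: HUVEC | Signal: Immunofluorescence imaging | Read-out: Percent E-selectin-positive cells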
PglD inh – inhibitors of Campylobacter jejuni PglD acetyltransferase; purified PglD enzyme, DTNB colorimetric CoA detection; inhibition, % at 12.5 µM; 360,000 tested, 0.098% active; AID 602405; in the data active = inhibition above about 16%, passing the limit was not always enough; inconclusive = no clear call, values can overlap the other calls
Xi reactivation – X-chromosome reactivation activator; XiGFP mouse fibroblasts, % GFP-positive cells imaging, 3 d; cells co-treated with 5-aza-dC sensitizer; scaled so ellipticine positive control = 100%; activation, % at 7.58 µM; 360,000 tested, 0.055% active; AID 743238;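 active = mean normalized replicate activation at least 10% and every replicate at or above 10%; inconclusive = only one of the two criteria met; inactive = mean below 10% and not all replicates reach 10%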;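 note: 0% = median of on-plate neutral control wells and 100% = ellipticine 6 µM median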
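Schedule: 3 d treatment, 15 min room-temperature fixation; system: 68-5-11 XiGFP fibroblast line; buffer or medium: DMEM plus 5-aza-dC sensitizer; control set: ellipticine 6 µM positive control; compound: one concentration, pinned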
FGF22 binding – binders of recombinant human FGF22 by thermal shift. 340,000 tested, 1.5% active. activity (Tm shift, normalised), % at 9.99 µM. SYPRO orange fluorescence; percent of sucrose octasulfate shift, DMSO zero. AID 651658;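 active = mean Tm shift, scaled 0 neutral to 100 positive control, at about 1.3% or above, every replicate too, limit read from the data; inconclusive = no clear call, values can overlap the other calls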
DENV2 CPE – protects cells from dengue virus 2 cytopathic effect; CPE inhibition, % at 9.99 µM; 350,000 tested, 1.7% active; DENV2-infected cells, cytopathic effect rescue, plate reader; AID 651640; in the data active = CPE inhibition above about 20%, passing the limit was not always enough; inconclusive = no clear call, values can overlap the other calls; tested in BHK-21 cells;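 note: 0% = median of neutral control wells and 100% = median of positive control wells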
Statin myotox sup – protects C2C12 myotubes from simvastatin toxicity; ATP luminescence, 48 h; scaled: DMSO 0, geranylgeraniol control 100; rescue of ATP level, % at 7.49 µM; 330,000 tested, 0.78% active; AID 602340;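 active = mean ATP rescue above about 67%, or every replicate alone reaching that limit, limit read from the data, passing the limit was not always enough; inconclusive = no clear call, values can overlap the other calls; inactive = mean under the limit and some replicate under it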;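 note: myotubes were challenged with 10 µM simvastatin during compound exposure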
Starred values were filed as active, the others as inactive; ? = inconclusive; nt = no result shown.

SMILES	E-sel inducer	PglD inh	Xi reactivation	FGF22 binding	DENV2 CPE	Statin myotox sup
C[C@@H]1CN([C@@H](C)CO)C(=O)c2cc(NC(=O)Cc3ccccc3)ccc2O[C@@H](C)CCCCO[C@@H]1CN(C)CC1CCCCC1	-1	1	-1	nt	26*	nt
O=C(C[C@H]1C=C[C@H](NC(=O)c2ccccc2)[C@H](CO)O1)NCc1ccc(Oc2ccccc2)cc1	0	nt	0	0	31*	nt
COc1cc(CC(=O)OCC(=O)Nc2ccccc2C#N)cc(OC)c1OC	7	-1	0	0	-4	-6
CCC(=O)N[C@H]1CC[C@H](CCn2cc(CN(C)C)nn2)O[C@@H]1CO	0	-3	0	0	-7	-6
Cc1cc(C(=O)CN2C(=O)C(=O)N(CC(C)C)C2=O)c(C)n1-c1ccccc1F	nt	nt	0	43*	-16	nt
C[C@@H]1CN([C@@H](C)CO)C(=O)c2cc(C#CC3CC3)cnc2O[C@@H]1CN(C)C(=O)c1ccncc1	3	nt	-1	nt	nt	15
CO[C@H]1CN(C)C(=O)c2ccc(NC(=O)NC(C)C)cc2OC[C@@H](C)N(Cc2cocn2)C[C@H]1C	0	-1	0	nt	nt	6
N#C[C@@H]1N[C@@H](CO)[C@H]1c1ccc(C#CC2CCCC2)cc1	0	-1	0	0	21*	22
Cc1noc(C)c1NC(=O)Nc1ccc2c(c1)C(=O)N([C@H](C)CO)C[C@H](C)[C@H](CN(C)C(=O)Nc1ccc(C(F)(F)F)cc1)OCCCC[C@@H](C)O2	0	-1	0	0	-2	-14
CCC(=O)N1[C@H](CO)[C@@H]2c3ccccc3N(C(=O)c3ccccc3F)C[C@@H]21	0	2	0	0	15	6
N#C[C@H]1[C@@H](c2ccc(C3=CCCCC3)cc2)[C@H](CO)N1C(=O)NC1CCCC1	3	nt	0	nt	10	nt
S=C(NCc1ccccn1)Nc1ccccc1	nt	4	0	44*	7	11
CO[C@@H]1CN(C)C(=O)c2ccc(NC(=O)C3CC3)cc2OC[C@H](C)N(C(=O)c2ccccn2)C[C@H]1C	0	0	1	0	-4	14
NC(=O)c1ccc(NC(=O)COc2ccc([N+](=O)[O-])cc2Cl)cc1	nt	nt	0	43*	7	nt
CO[C@H]1CN(C)C(=O)c2cc(NC(=O)C3CC3)ccc2OC[C@@H](C)N(C(C)=O)C[C@@H]1C	0	5	0	0	0	18
O=C(c1ccc([N+](=O)[O-])cc1)N1CCSC1c1ccc(Cl)cc1 (configuration not stated)	0	nt	0	43*	-3	nt
O=C(c1ccc(C(F)(F)F)cc1)C1CCCN(C(=O)Cn2cncn2)C1 (configuration not stated)	nt	-2	0	0	-2	nt
CC(C)(C)c1ccc(C(=O)OCC(=O)Nc2sc3c(c2C#N)CCC3)cc1	nt	1	0	0	99*	nt
CO[C@H]1CN(C)C(=O)c2ccc(NS(=O)(=O)c3cccc(F)c3)cc2OC[C@H](C)N(C(=O)Cc2cccnc2)C[C@H]1C	0	-2	0	0	23*	-3
Cc1ccc(S(=O)(=O)Nc2ccc3c(c2)C(=O)N([C@@H](C)CO)C[C@H](C)[C@H](CN(C)C(=O)CCC(F)(F)F)OCCCC[C@@H](C)O3)cc1	nt	-6	0	nt	-5	nt
Cc1ccc(S(=O)(=O)Nc2ccc3c(c2)CC(=O)N([C@H](C)CO)C[C@@H](C)[C@H](CN(C)S(=O)(=O)c2ccc(F)cc2)O3)cc1	0	-3	0	0	?	-16
C[C@H](CO)N1C[C@H](C)[C@@H](CN(C)Cc2ccc(Cl)c(Cl)c2)Oc2ccc(NS(C)(=O)=O)cc2CC1=O	-4	-4	0	-1	-4	92*
CN1[C@H](C(=O)NC2CCC2)[C@@H](CO)[C@@H]2Cn3c(ccc(/C=C/c4ccccc4)c3=O)[C@@H]21	0	1	0	nt	-6	-5

Bioassay records as filed in PubChem.
